Test results: ChEMBL document CHEMBL3525963, “Tissue distribution and elimination of [14C]apixaban in rats” (Drug Metab Dispos, 2011)

Experiments:
Type in all cases: ADME, organism-based
Settings in all cases: in vivo
Muscle tissue = assay: Biodistribution in male Sprague-Dawley rat muscle at 5 mg/kg, po administered as single dose measured after 0.5 hrs; parameters: dose 5 mg/kg, dosed compound name [14C]-apixaban, route oral
Procedure, shortened: (§1)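 [14C]apixaban (1.0 mg/mL, 20 μCi/mL) in 0.5% Tween 80 in Labrafil, given by oral gavage at 100 μCi/kg to male rats (225-252 g) fasted overnight through 4 h post-dose. One rat per time point. Carcasses frozen in hexane/dry ice and cut into 40 µm sagittal sections. QWBA read on phosphor plates against [14C]glucose standards, reported as µg eq/g. LLOQ 0.037 µg eq/g.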

Blood [1] = assay: Biodistribution in male Sprague-Dawley rat blood at 5 mg/kg, po administered as single dose measured after 1 hr; parameters: dose 5 mg/kg, dosed compound name [14C]-apixaban, route oral
Procedure, shortened: (§2)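 [¹⁴C]Apixaban given by oral gavage at 5 mg/kg (100 μCi/kg) in 0.5% Tween 80 in Labrafil (1.0 mg/mL dosing solution) to rats fasted overnight through 4 h post-dose. One rat per time point; carcass frozen in hexane/dry ice. Quantitative whole-body autoradiography used 40 µm sagittal sections and a phosphor imaging plate calibrated with [¹⁴C]glucose standards (0.001–6.5 μCi/g). Read-out in µg eq apixaban/g; LLOQ 0.037 μg eq/g.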

Thymus [2] = assay: Biodistribution in male Sprague-Dawley rat thymus at 5 mg/kg, po administered as single dose measured after 72 hrs; parameters: dose 5 mg/kg, dosed compound name [14C]-apixaban, route oral
Procedure, shortened: (§3)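 Fasted male SD rats (225-252 g) each received one oral gavage dose of [14C]apixaban, 5 mg/kg (100 μCi/kg), in 0.5% Tween 80/Labrafil vehicle. One rat was killed per time point, from 0.5 to 168 h. Frozen carcasses were cut into 40 µm sagittal whole-body sections and read by QWBA phosphor imaging against [14C]glucose calibrants. Results are in µg apixaban eq/g; BLQ <0.037 µg eq/g.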

Spleen = assay: Biodistribution in female Sprague-Dawley rat spleen at 5 mg/kg, po administered as single dose measured after 24 hrs; parameters: dose 5 mg/kg, dosed compound name [14C]-apixaban, route oral
Procedure, shortened: (§4)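 Quantitative whole-body autoradiography was run after a single 5 mg/kg (100 μCi/kg) oral gavage to fasted female or pregnant SD rats, one rat per time point. Carcasses were frozen in hexane/dry ice, and 40 µm sagittal sections were dried at −20°C for at least 48 h. Sections were exposed to a phosphor plate alongside [14C]glucose standards (0.001–6.5 µCi/g). Results are µg eq/g, with LLOQ 0.037 µg eq/g.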

Brain [3] = assay: Biodistribution in female Sprague-Dawley rat brain at 5 mg/kg, po administered as single dose measured after 8 hrs; parameters: dose 5 mg/kg, dosed compound name [14C]-apixaban, route oral
Procedure, shortened: (§5)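 [14C]Apixaban (1.0 mg/mL, 20 μCi/mL in 0.5% Tween 80 in Labrafil) given as a single oral gavage of 5 mg/kg (100 μCi/kg) to fasted female SD rats, one rat per time point. Carcasses were frozen in hexane/dry ice and cut into 40 µm sagittal sections for QWBA against [14C]glucose standards. Brain radioactivity is reported as µg eq/g, with LLOQ 0.037 µg eq/g.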

Thymus [4] = assay: Biodistribution in female Sprague-Dawley rat thymus at 5 mg/kg, po administered as single dose measured after 4 hrs; parameters: dose 5 mg/kg, dosed compound name [14C]-apixaban, route oral; procedure, shortened: as §2
Pancreas [5] = assay: Biodistribution in male Sprague-Dawley rat pancreas at 5 mg/kg, po administered as single dose measured after 24 hrs; parameters: dose 5 mg/kg, dosed compound name [14C]-apixaban, route oral; procedure, shortened: as §1
Lung = assay: Biodistribution in male Sprague-Dawley rat lung at 5 mg/kg, po administered as single dose measured after 72 hrs; parameters: dose 5 mg/kg, dosed compound name [14C]-apixaban, route oral; procedure, shortened: as §3
Adrenal gland = assay: Biodistribution in male Sprague-Dawley rat adrenal gland at 5 mg/kg, po administered as single dose measured after 4 hrs; parameters: dose 5 mg/kg, dosed compound name [14C]-apixaban, route oral; procedure, shortened: as §2
Rattus norvegicus [6] = assay: Biodistribution in male Sprague-Dawley rat pituitary gland at 5 mg/kg, po administered as single dose measured after 4 hrs; parameters: dose 5 mg/kg, dosed compound name [14C]-apixaban, route oral
Rattus norvegicus [7] = assay: Biodistribution in pregnant Sprague-Dawley rat salivary gland at 5 mg/kg, po administered as single dose measured after 8 hrs; parameters: dose 5 mg/kg, dosed compound name [14C]-apixaban, route oral
Liver = assay: Biodistribution in female Sprague-Dawley rat liver at 5 mg/kg, po administered as single dose measured after 0.5 hrs; parameters: dose 5 mg/kg, dosed compound name [14C]-apixaban, route oral; procedure, shortened: as §4
Brain [8] = assay: Biodistribution in female Sprague-Dawley rat brain at 5 mg/kg, po administered as single dose measured after 0.5 hrs; parameters: dose 5 mg/kg, dosed compound name [14C]-apixaban, route oral; procedure, shortened: as §5
Blood [9] = assay: AUC (0 to infinity) in male Sprague-Dawley rat blood at 5 mg/kg, po administered as single dose; parameters: time infinity, dose 5 mg/kg, dosed compound name [14C]-apixaban, route oral
[10] = Drug level in lactating Sprague-Dawley rat milk at 5 mg/kg, po administered as single dose; parameters: dose 5 mg/kg, dosed compound name [14C]-apixaban, route oral
Procedure, shortened: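 Lactating SD rats received a single oral gavage of 5 mg/kg (108 μCi/kg) in 0.5% Tween 80/Labrafil. Three rats were sampled per time point at 0.5-24 h. Oxytocin was given sc 15 min before milking under anesthesia. Milk, blood and plasma were counted in duplicate by liquid scintillation for 10 min and expressed as apixaban equivalents.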

Rattus norvegicus [11] = assay: Biodistribution in pregnant Sprague-Dawley rat placenta at 5 mg/kg, po administered as single dose measured after 48 hrs; parameters: dose 5 mg/kg, dosed compound name [14C]-apixaban, route oral
Procedure, shortened: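 Pregnant SD rats (270-319 g) were fasted overnight and given one oral gavage of 5 mg/kg (100 μCi/kg) in 0.5% Tween 80 in Labrafil. One rat was euthanized per time point (0.5, 1, 4, 8, 24, 48 h) and the carcass frozen. 40 µm sagittal sections were phosphor-imaged against [14C]glucose standards and results reported as µg eq/g; LLOQ 0.037 µg eq/g.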

Rattus norvegicus [12] = assay: Biodistribution in fetal blood of pregnant Sprague-Dawley rat at 5 mg/kg, po administered as single dose measured after 48 hrs; parameters: dose 5 mg/kg, dosed compound name [14C]-apixaban, route oral; procedure, shortened: as §4
Brain [13] = assay: Biodistribution in female Sprague-Dawley rat brain at 5 mg/kg, po administered as single dose measured after 4 hrs; parameters: dose 5 mg/kg, dosed compound name [14C]-apixaban, route oral; procedure, shortened: as §5
Rattus norvegicus [14] = assay: Biodistribution in pregnant Sprague-Dawley rat bone marrow at 5 mg/kg, po administered as single dose measured after 8 hrs; parameters: dose 5 mg/kg, dosed compound name [14C]-apixaban, route oral
Harderian gland = assay: Biodistribution in female Sprague-Dawley rat harderian gland at 5 mg/kg, po administered as single dose measured after 1 hr; parameters: dose 5 mg/kg, dosed compound name [14C]-apixaban, route oral; procedure, shortened: as §2
Plasma = assay: AUC (0 to t) in lactating Sprague-Dawley rat plasma at 5 mg/kg, po administered as single dose; parameters: dose 5 mg/kg, dosed compound name [14C]-apixaban, route oral
Procedure, shortened: (§6)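 Fasted lactating SD rats received 5 mg/kg [14C]apixaban orally (formulation 5.0 mg/mL, 20 μCi/mL). Oxytocin was injected subcutaneously 15 min before collection, and 1 mL milk was taken under anesthesia by milking machine. Sampling was predose and at 0.5–24 h, 3 rats per time point. Plasma was obtained at 1300g for 10 min. Duplicate 50–100 µL aliquots were counted by LSC for 10 min. AUC was calculated in WinNonlin.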

[15] = AUC (0 to t) in lactating Sprague-Dawley rat milk at 5 mg/kg, po administered as single dose; parameters: dose 5 mg/kg, dosed compound name [14C]-apixaban, route oral; procedure, shortened: as §6
Rattus norvegicus [16] = assay: Biodistribution in pregnant Sprague-Dawley rat bone marrow at 5 mg/kg, po administered as single dose measured after 24 hrs; parameters: dose 5 mg/kg, dosed compound name [14C]-apixaban, route oral
Procedure, shortened: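 Fasted pregnant SD rats (n=6, 270-319 g) each received one oral gavage dose of [14C]apixaban, 5 mg/kg (100 μCi/kg), in 0.5% Tween 80/Labrafil. One rat was killed at each of 0.5, 1, 4, 8, 24 and 48 h. Carcasses were frozen in hexane/dry ice, cut into 40 µm sagittal sections, exposed to phosphor plates and quantified against [14C]glucose standards as µg eq/g. LLOQ was 0.037 µg eq/g.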

Pancreas [17] = assay: Biodistribution in pregnant Sprague-Dawley rat pancreas at 5 mg/kg, po administered as single dose measured after 1 hr; parameters: dose 5 mg/kg, dosed compound name [14C]-apixaban, route oral

With `COc1ccc(-n2nc(C(N)=O)c3c2C(=O)N(c2ccc(N4CCCC[14C]4=O)cc2)CC3)cc1` as the compound, how does the Radiolabel recovery (Muscle tissue) read?
The Radiolabel recovery was 0.2 ugequiv/g.

And the Radiolabel recovery (Blood [1])?
The Radiolabel recovery was 1.18 ugequiv/g.

And the Radiolabel recovery (Thymus [2])?
Its Radiolabel recovery is “Not detected assumed BLQ”.

And the Radiolabel recovery (Spleen)?
Its Radiolabel recovery is “Not detected assumed BLQ”.

What about the Radiolabel recovery (Brain [3]) of the same compound?
The Radiolabel recovery was less than 0.037 ugequiv/g.

And the Radiolabel recovery (Thymus [4])?
The Radiolabel recovery was 0.3 ugequiv/g.

What about the Radiolabel recovery (Pancreas [5]) of the same compound?
Its Radiolabel recovery is less than 0.037 ugequiv/g.

And the Radiolabel recovery (Lung)?
Its Radiolabel recovery is “Not detected assumed BLQ”.

What about the Radiolabel recovery (Adrenal gland) of the same compound?
Its Radiolabel recovery is 0.76 ugequiv/g.

And the Radiolabel recovery (Rattus norvegicus [6])?
The Radiolabel recovery was 0.37 ugequiv/g.

And the Radiolabel recovery (Rattus norvegicus [7])?
Its Radiolabel recovery is 0.08 ugequiv/g.

And the Radiolabel recovery (Liver)?
The Radiolabel recovery was 2.67 µgequiv/g.

What about the Radiolabel recovery (Brain [8]) of the same compound?
Its Radiolabel recovery is less than 0.037 ugequiv/g.

What about the AUC (Blood [9]) of the same compound?
Its AUC is 4300 ngequiv.hr/g.

And the Radiolabel recovery [10]?
Its Radiolabel recovery is greater than 96%.

And the Radiolabel recovery (Rattus norvegicus [11])?
The Radiolabel recovery was “Not detected assumed BLQ”.

And the Radiolabel recovery (Rattus norvegicus [12])?
The Radiolabel recovery was “Not detected assumed BLQ”.

And the Radiolabel recovery (Brain [13])?
The Radiolabel recovery was less than 0.037 ugequiv/g.

What about the Radiolabel recovery (Rattus norvegicus [14]) of the same compound?
Its Radiolabel recovery is 0.06 ugequiv/g.

And the Radiolabel recovery (Harderian gland)?
The Radiolabel recovery was 0.64 ugequiv/g.

And the AUCt (Plasma)?
The AUCt was 3420 ngequiv.hr/g.

What about the AUCt [15] of the same compound?
Its AUCt is 103000 ngequiv.hr/g.

And the Radiolabel recovery (Rattus norvegicus [16])?
The Radiolabel recovery was “Not detected assumed BLQ”.

What about the Radiolabel recovery (Pancreas [17]) of the same compound?
Its Radiolabel recovery is 0.75 ugequiv/g.
